Experimental data from ChEMBL document CHEMBL1123923, “Steroidal silicon side-chain analogues as potential antifertility agents” (1987).

Key:
[1] = organism: Rattus norvegicus; test: Antifertility activity measured as minimum protective dose for prevention of pregnancy in rats; format: functional; parameters: unit not given here
How it was run: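 Oral dosing in adult cycling female rats selected in the proestrous phase, 10 animals per dose, with treatment starting on the day of proestrus.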

[2] = biological target: Estrogen receptor (Rattus norvegicus) (UniProt P06211+Q62986)
[3] = organism: Rattus norvegicus; test: Separation of antifertility from estrogenic activity in rats was measured; format: functional

Row | SMILES | Antifertility potency [1] | Estrogenic potency [2] | Separation [3]
1 | CC[Si](C#C[C@]1(O)CC[C@H]2[C@@H]3CCc4cc(O)ccc4[C@H]3CC[C@@]21C)(C#C[C@]1(O)CC[C@H]2[C@@H]3CCc4cc(O)ccc4[C@H]3CC[C@@]21C)CC | 0 | 8 | –
2 | C=CC[Si](C#C[C@]1(O)CC[C@H]2[C@@H]3CCc4cc(O)ccc4[C@H]3CC[C@@]21C)(CC)CC | 300 | 44 | 7
3 | CC(Cl)[Si](C)(C)C#C[C@]1(O)CC[C@H]2[C@@H]3CCc4cc(O)ccc4[C@H]3CC[C@@]21C (some centres not stated) | 300 | 45 | 7
4 | CC[Si](C#C[C@]1(O)CC[C@H]2[C@@H]3CCc4cc(OC(C)=O)ccc4[C@H]3CC[C@@]21C)(CC)CC | 600 | 34 | –
5 | CC(C)(C)C#C[C@]1(O)CC[C@H]2[C@@H]3CCc4cc(O)ccc4[C@H]3CC[C@@]21C | 1 | 0.07 | 14
6 | CCC[Si](C#C[C@]1(O)CC[C@H]2[C@@H]3CCc4cc(O)ccc4[C@H]3CC[C@@]21C)(CCC)CCC | 200 | 25 | 8
7 | CC[Si](C#C[C@]1(OC(=O)n2ccnc2)CC[C@H]2[C@@H]3CCc4cc(OC)ccc4[C@H]3CC[C@@]21C)(CC)CC | – | 3 | –
8 | CCCCCC[Si](C#C[C@]1(O)CC[C@H]2[C@@H]3CCc4cc(O)ccc4[C@H]3CC[C@@]21C)(CC)CC | 15 | 5.2 | 3
9 | C[C@]12CC[C@@H]3c4ccc(O)cc4CC[C@H]3[C@@H]1CC[C@@]2(O)C#C[Si](C)(C)CCC(F)(F)F | 150 | 19 | 8
10 | CCCC(=O)Oc1ccc2c(c1)CC[C@@H]1[C@@H]2CC[C@@]2(C)[C@H]1CC[C@]2(C#C[Si](CC)(CC)CC)OC(=O)CCC | 40 | 4 | –
11 | CC[Si](C#C[C@]1(O)CC[C@H]2[C@@H]3CCc4cc(O)ccc4[C@H]3CC[C@@]21C)(CC)C(C)C | 300 | 30 | 10
12 | CC[Si](C#C[C@]1(O)CC[C@H]2[C@@H]3CCc4cc(O)ccc4[C@H]3CC[C@@]21C)(CC)c1ccccc1 | 150 | 17 | 10
13 | CC[Si]1(C#C[C@]2(O)CC[C@H]3[C@@H]4CCc5cc(O)ccc5[C@H]4CC[C@@]32C)CCCCC1 | 200 | 85 | 2.4
14 | CC[Si]1(C#C[C@]2(O)CC[C@H]3[C@@H]4CCc5cc(O)ccc5[C@H]4CC[C@@]32C)CCCC1 | 500 | 120 | 4.2
15 | C[C@]12CC[C@@H]3c4ccc(O)cc4CC[C@H]3[C@@H]1CC[C@@]2(O)C#C[Si](C)(C)CCC#N | 300 | 37 | 8
16 | CCCC[Si](C#C[C@]1(O)CC[C@H]2[C@@H]3CCc4cc(O)ccc4[C@H]3CC[C@@]21C)(CCCC)CCCC | 0 | 2.5 | –
17 | CCC[Si](C=C[C@]1(O)CC[C@H]2[C@@H]3CCc4cc(O)ccc4[C@H]3CC[C@@]21C)(CCC)CCC | 0 | 0.05 | –
18 | C=C[Si](C)(C#C[C@]1(O)CC[C@H]2[C@@H]3CCc4cc(O)ccc4[C@H]3CC[C@@]21C)CC (some centres not stated) | 300 | 28 | 11
19 | C=C([C@]1(O)CC[C@H]2[C@@H]3CCc4cc(O)ccc4[C@H]3CC[C@@]21C)[Si](C)(C)C | 2 | 0.4 | 5
20 | CC[Si](/C=C\[C@]1(O)CC[C@H]2[C@@H]3CCc4cc(O)ccc4[C@H]3CC[C@@]21C)(CC)CC | 10 | 0.5 | 20
21 | CCCC[Si](C)(C)C#C[C@]1(O)CC[C@H]2[C@@H]3CCc4cc(O)ccc4[C@H]3CC[C@@]21C | 300 | 20 | 15
22 | CC[Si](O)(C#C[C@]1(O)CC[C@H]2[C@@H]3CCc4cc(O)ccc4[C@H]3CC[C@@]21C)CC | 300 | 11 | 27
23 | C[C@]12CC[C@@H]3c4ccc(O)cc4CC[C@H]3[C@@H]1CC[C@@]2(O)C#C[Si](c1ccccc1)(c1ccccc1)c1ccccc1 | 0 | 0.5 | –
24 | CC(C)(C)[Si](C)(C)C#C[C@]1(O)CC[C@H]2[C@@H]3CCc4cc(O)ccc4[C@H]3CC[C@@]21C | 600 | 20 | 30

Row | SMILES | Antifertility potency [1] | Estrogenic potency [2] | Separation [3]
25 | CCC[Si](C#C[C@]1(O)CC[C@H]2[C@@H]3CCc4cc(O)ccc4[C@H]3CC[C@@]21C)(CC)CC | 300 | 39 | 8
26 | C[C@]12CC[C@@H]3c4ccc(O)cc4CC[C@H]3[C@@H]1CC[C@@]2(O)C#C[Si](C)(C)CCCCl | 200 | 25 | 8
27 | CC[Si](/C=C/[C@]1(O)CC[C@H]2[C@@H]3CCc4cc(O)ccc4[C@H]3CC[C@@]21C)(CC)CC | 1.31 | 0.04 | 30
28 | C#C[C@]1(O)CC[C@H]2[C@@H]3CCc4cc(O)ccc4[C@H]3CC[C@@]21C [ETHINYL ESTRADIOL] | 100 | – | –
29 | C=CC[Si](C)(C)C#C[C@]1(O)CC[C@H]2[C@@H]3CCc4cc(O)ccc4[C@H]3CC[C@@]21C | 250 | 24 | 10
30 | CCCC(=O)Oc1ccc2c(c1)CC[C@@H]1[C@@H]2CC[C@@]2(C)[C@H]1CC[C@@]2(O)C#C[Si](CC)(CC)CC | 300 | 35 | –
31 | C[C@]12CC[C@@H]3c4ccc(O)cc4CC[C@H]3[C@@H]1CC[C@@]2(O)C#C[Si]1(C)CCCCC1 | 250 | 25 | 10
32 | CC[SiH](C#C[C@]1(O)CC[C@H]2[C@@H]3CCc4cc(O)ccc4[C@H]3CC[C@@]21C)CC | 600 | 29 | 21
33 | C=C([C@]1(O)CC[C@H]2[C@@H]3CCc4cc(O)ccc4[C@H]3CC[C@@]21C)[Si](CC)(CC)CC | 4 | 0.5 | 8
34 | CC[Si](C#C[C@]1(O)CC[C@H]2[C@@H]3CCc4cc(OC5CCCC5)ccc4[C@H]3CC[C@@]21C)(CC)CC | 300 | 24 | –
35 | CCC[Si](C)(C)C#C[C@]1(O)CC[C@H]2[C@@H]3CCc4cc(O)ccc4[C@H]3CC[C@@]21C | 300 | 22 | 14
36 | C[C@]12CC[C@@H]3c4ccc(O)cc4CC[C@H]3[C@@H]1CC[C@@]2(O)/C=C\[Si](C)(C)C | 5 | 0.5 | 10
37 | C#C[Si](C#C[C@]1(O)CC[C@H]2[C@@H]3CCc4cc(O)ccc4[C@H]3CC[C@@]21C)(CC)CC | 600 | 37 | 16
38 | C[C@]12CC[C@@H]3c4ccc(O)cc4CC[C@H]3[C@@H]1CC[C@@]2(O)C#C[Si](C)(C)CCl | 150 | 17 | 9
39 | CC(C)[Si](C)(C)C#C[C@]1(O)CC[C@H]2[C@@H]3CCc4cc(O)ccc4[C@H]3CC[C@@]21C | 300 | 15 | 20
40 | CCCC[Si](C#C[C@]1(O)CC[C@H]2[C@@H]3CCc4cc(O)cc(C(C)=O)c4[C@H]3CC[C@@]21C)(CCCC)CCCC | 0 | 4 | –
41 | C[C@]12CC[C@@H]3c4ccc(O)cc4CC[C@H]3[C@@H]1CC[C@@]2(O)/C=C/[Si](C)(C)C | 0 | 0.2 | –
42 | C[C@]12CC[C@@H]3c4ccc(O)cc4CC[C@H]3[C@@H]1CC[C@@]2(O)C#C[Si](C)(C)CBr | 200 | 27 | 7.4
43 | C[C@]12CC[C@@H]3c4ccc(O)cc4CC[C@H]3[C@@H]1CC[C@@]2(O)C#C[Si](C)(CCl)CCl | 150 | 39 | 4
44 | C[C@]12CC[C@@H]3c4ccc(O)cc4CC[C@H]3[C@@H]1CC[C@@]2(O)C#C[Si](C)(C)C(Cl)Cl | 300 | 18 | 17
45 | CC[Si](C#C[C@]1(O)CC[C@H]2[C@@H]3CCc4cc(O)ccc4[C@H]3CC[C@@]21C)(CC)CC | 600 | 37 | 16
46 | C=C([C@]1(O)CC[C@H]2[C@@H]3CCc4cc(O)ccc4[C@H]3CC[C@@]21C)[Si](CCC)(CCC)CCC | 2 | 0.5 | 4
47 | CCC(C)[Si](C)(C)C#C[C@]1(O)CC[C@H]2[C@@H]3CCc4cc(O)ccc4[C@H]3CC[C@@]21C (some centres not stated) | 300 | 20 | 15
